Compound activity from PubChem BioAssay.
mIAP inh: blocks mouse intestinal alkaline phosphatase; actives 0.2% (n = 330,000); purified mouse IAP, CDP-Star luminescence, 30 min; AID 2806; inhibition, % at 10 µM;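 active = inhibition of at least 40% at 10 µM in the primary screen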
bIAP activator: increases bovine intestinal alkaline phosphatase activity. purified bovine IAP, CDP-star luminescence, 30 min; stronger effect = higher value; fold of DMSO-control signal, blank-subtracted. activation factor at 20 µM. actives 0.17% (n = 200,000). AID 1016;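 active = activation factor of 2 or more at 20 µM, a signal rise over negative controls twice the positive control's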
mIAP activ: mouse IAP activation; muIAP, CDP-Star luminescence, 30 min; stronger effect = higher value; 1 = vehicle-only enzyme signal, 0 = enzyme-free wells; actives 0.24% (n = 330,000); AID 2805; activation factor at 10 µM;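 active = activation factor of at least 2 at 20 µM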
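Assay system: mouse IAP enzyme; Reagent: CDP-Star chemiluminescent phosphatase substrate; Compound: DMSO-dissolved test compounds; Incubation: 30 min, room temperature; Technique: luminescence from enzymatic CDP-Star hydrolysis; Controls: DMSO-only wells and no-enzyme negative control.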
hIAP block: blocks human intestinal alkaline phosphatase | P09923 | purified IAP, CDP-Star luminescence, 30 min | inhibition, % at 10 µM | actives 0.12% (n = 330,000) | AID 2544;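 active = inhibition reaching a set limit with compound at 10 µM in the primary screen, cut at about 35% in these data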
Target sequence (P09923 whole entry, looked up): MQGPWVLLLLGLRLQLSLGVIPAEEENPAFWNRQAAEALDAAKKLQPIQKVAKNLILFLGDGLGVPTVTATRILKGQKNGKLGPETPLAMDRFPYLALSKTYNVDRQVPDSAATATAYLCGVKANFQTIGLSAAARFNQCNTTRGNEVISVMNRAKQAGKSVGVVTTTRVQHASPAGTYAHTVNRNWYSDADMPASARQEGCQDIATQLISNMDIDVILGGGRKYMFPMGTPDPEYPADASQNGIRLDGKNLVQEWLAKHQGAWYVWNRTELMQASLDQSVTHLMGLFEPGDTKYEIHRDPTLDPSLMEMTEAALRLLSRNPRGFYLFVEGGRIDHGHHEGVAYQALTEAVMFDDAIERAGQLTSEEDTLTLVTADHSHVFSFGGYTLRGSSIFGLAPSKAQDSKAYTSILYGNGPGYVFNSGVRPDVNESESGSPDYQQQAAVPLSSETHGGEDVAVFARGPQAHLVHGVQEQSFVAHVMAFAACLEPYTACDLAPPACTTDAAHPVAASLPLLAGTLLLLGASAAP
hIAP act: increases human intestinal alkaline phosphatase activity; actives 0.16% (n = 330,000); AID 2524; purified human IAP, CDP-Star luminescence, 30 min; stronger effect = higher value; 1 = vehicle-only enzyme, 0 = enzyme-free background; P09923; activation factor at 10 µM;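 active = activation factor of the enzyme at least 2-fold when tested at 20 µM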
bIAP inh: intestinal alkaline phosphatase (bovine) inhibition; purified bovine IAP, CDP-star luminescence, 30 min; inhibition, % at 20 µM; 190,000 tested, under 10 active;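 active = over 50% inhibition of intestinal alkaline phosphatase at 20 µM in the single-dose screen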
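System: Purified bovine intestinal alkaline phosphatase (IAP) enzyme | Input: IAP diluted 1/65,000,000 in the well | Also added: CDP-star chemiluminescent phosphatase substrate, 30 µM final | Dosing: 20 µM single dose | Times: Enzyme reaction for 30 min at room temperature | Detection: Luminescence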
A number is an active result; i = inactive; nt = not tested or not shown. Sampled rows, rich in hits. Any-hit rate of the full collection: about 0.77%.

SMILES	mIAP inh	bIAP activator	mIAP activ	hIAP block	hIAP act	bIAP inh
O=C(Oc1ccccc1C(=O)N1CCOCC1)c1ccc(Br)cc1	i	2.2	i	i	i	i
O=C(CCNC(=O)c1ccc(Br)cc1)Nc1ncccc1O	i	nt	i	i	i	nt
C[C@H](CO)N1C[C@H](C)[C@@H](CN(C)C(=O)Nc2ccc3c(c2)OCO3)Oc2ccc(NC(=O)NC3CCCCC3)cc2C1=O	i	nt	2.29	i	i	nt
CC(C)(C)NC(=O)C(c1ccc(F)cc1)N(CCc1ccccc1)C(=O)c1ccn[nH]1 (stereo unspecified)	i	2	i	i	i	i
COc1ccc(NC(=S)NNC(=O)CCn2cc([N+](=O)[O-])cn2)cc1	i	i	i	i	2.1	i
N#CCc1ccc(NC(=O)Nc2cccc3ccccc23)cc1	i	nt	2.1	i	i	nt
O=C1c2ccccc2S(=O)(=O)c2cc(N3CCc4ccccc4C3)ccc21	43	nt	i	i	i	nt
Cc1cccc2cc(/C=N/NC(=O)c3ccccc3O)c(Cl)nc12	i	i	i	i	i	i
NC(=O)c1c(NC(=O)COC(=O)c2ccc(O)c(Cl)c2)sc2c1CCCC2	i	nt	i	i	i	nt
CN(C)c1ccc(CN(Cc2ccco2)C(=O)c2ccco2)cc1	i	nt	i	i	i	nt
COc1ccc(CNC[C@@H](CCCCN(C)Cc2ccc(OC)cc2)N2C[C@H](c3ccccc3)N(CCc3ccc(Cl)c(Cl)c3)C(=O)C2=O)cc1	i	6.6	i	i	i	i
O=C(Nc1cccc(F)c1)NC1CC2CCCC(C1)N2C1CC1 (stereo unspecified)	i	i	i	i	i	i
CCN1C(=O)[C@@H]2[C@@H](c3ccc(SC4CCCCC4)cc3)N3CCCC[C@@]3(C(=O)OC)[C@@H]2C1=O	i	nt	i	i	i	nt
O=C(NCc1ccc2c(c1)OCO2)C1CCN(Cc2cnn(-c3ccccc3)c2-n2cccc2)CC1	i	2.1	i	i	i	i
COc1cccc(NC(=O)Nc2ccc(CC(=O)O)cc2)c1	i	i	i	i	i	i
O=C(CN(C(=O)Cn1nnc(-c2ccccc2F)n1)c1cccc2c1CCCC2)NCc1ccccc1	i	2.2	i	i	i	i
CCOc1ccccc1/C=N/NC(=O)C[n+]1ccccc1	i	nt	i	i	i	nt
COc1ccc(CNC(=S)NC(C)CCc2ccccc2)cc1 (stereo unspecified)	i	i	2.4	i	i	i
Cc1ccc2cc(/C=N/NC(=O)c3ccccc3O)c(Cl)nc2c1	i	2.1	i	i	i	i
O=C(Cc1cccc2ccccc12)N/N=C/c1ccc(OC(=O)/C=C/c2ccco2)cc1	63	i	i	i	i	i
COc1ccc(OC)c(S(=O)(=O)N2CCC(C(=O)Nc3cccc(C(F)(F)F)c3)CC2)c1	i	i	2.6	i	i	i
CCCc1c(NC(=O)Nc2ccc(F)cc2)cnn1-c1ccccc1	i	nt	2.3	i	i	nt
COc1ccc(NC(=O)N(C)C[C@H]2Oc3ccc(NC(=O)NC4CCCCC4)cc3C(=O)N([C@H](C)CO)C[C@@H]2C)cc1	i	nt	2.05	i	i	nt
C[C@H](CO)N1C[C@H](C)[C@@H](CN(C)S(=O)(=O)c2ccc(F)cc2)Oc2ccc(NC(=O)Nc3ccc4c(c3)OCO4)cc2C1=O	i	nt	2.47	i	i	nt
COc1cccc(CNC(=O)CSCc2cnn(-c3ccccc3)c2-n2cccc2)c1OC	i	2.3	i	i	i	i
SMILES	mIAP inh	bIAP activator	mIAP activ	hIAP block	hIAP act	bIAP inh
O=C(Nc1ccccc1)Nc1ccc(Br)cc1F	i	i	i	i	i	i
C[C@@H]1C=C[C@](Cc2ccccc2)(C(=O)NCCc2c[nH]c3ccccc23)N1C(=O)c1ccccc1	i	2.1	i	i	i	i
O=C(COc1cc(Cl)c(Cl)cc1Cl)NC(=O)Nc1ccc2c(c1)OCCO2	i	2.6	i	i	i	i
S=C(NCc1ccc(Cl)cc1Cl)Nc1ccccc1	i	i	2.35	i	i	i
CCOC(=O)Cn1c(=O)c2c(nc3n2CC(C)CN3Cc2ccccc2)n(C)c1=O (stereo unspecified)	i	nt	i	i	i	nt
CCOC(=O)[C@@H]1[C@H]2COc3ccccc3[C@@H]2N2C(=O)N(c3cccc(F)c3)C(=O)[C@@]12C	i	nt	i	i	i	nt
C[C@H](NC(=O)c1ccccc1Cl)C(=O)NCCc1ccc(S(N)(=O)=O)cc1	i	nt	i	i	i	nt
CCOc1ccc(CCNC(=O)c2ccc3c(c2)NC(=O)C2CCCN32)cc1OCC (stereo unspecified)	i	nt	2.03	i	i	nt
COc1cccc(C(=O)NC2CC3CCCC(C2)N3CC(=O)Nc2ccccc2C(F)(F)F)c1 (stereo unspecified)	i	nt	i	i	i	nt
N#Cc1cccc(NC(=O)CSc2sc3c(O)cc(=O)[nH]c3c2C#N)c1	i	nt	i	i	i	nt
CC1CCN(C(C(=O)Nc2ccc3c(c2)OCO3)c2ccccc2)CC1 (stereo unspecified)	i	2.7	i	i	i	i
CC(Cc1cccs1)NC(=O)Nc1cccc(Cl)c1 (stereo unspecified)	i	i	2.27	i	i	i
Cc1ccc(S(=O)(=O)N2CCCC2C(=O)NCc2ccccc2F)cc1 (stereo unspecified)	i	nt	i	i	i	nt
COc1ccc(NC(=O)c2csc(Cc3ccccc3)n2)cc1	i	i	i	i	i	nt
COc1ccc(NC(=O)N(C)C[C@H]2Oc3ccc(NC(=O)NC(C)C)cc3C(=O)N([C@H](C)CO)C[C@@H]2C)cc1	i	nt	i	i	i	nt
COc1ccc(S(=O)(=O)N(C)C[C@H]2Oc3ccc(NC(=O)Nc4ccc(C(F)(F)F)cc4)cc3C(=O)N([C@H](C)CO)C[C@@H]2C)cc1	i	nt	i	i	i	nt
C#CCOCCOCCOCCNc1nc(N2CCN(C(=O)[C@H](Cc3cc4ccccc4[nH]3)n3cc([C@@H](N)C(C)CC)nn3)CC2)nc(N2CCN(C(=O)[C@H](Cc3cc4ccccc4[nH]3)n3cc([C@@H](N)Cc4ccc(O)cc4)nn3)CC2)n1 (stereo partly specified)	i	2.2	2.08	i	i	i
CC1CCc2nc3ccc(S(=O)(=O)N4CCC(C(=O)NC(C)c5ccccc5)CC4)cc3c(C(=O)O)c2C1 (stereo unspecified)	i	nt	i	i	i	nt
Cc1ccc2c(c1)N(CC(=O)NC1CCCCCC1)C(=O)c1cccnc1O2	i	nt	i	i	i	nt
Nc1ncc(Br)cc1S(=O)(=O)NCCC(=O)NCCc1ccc(Cl)cc1	i	nt	i	i	i	nt
O=C(CSc1nc2[nH]ncc2c(=O)n1-c1ccc(Cl)c(Cl)c1)NCc1ccccc1Cl	i	i	i	i	i	i
COc1cc2c(cc1OC)C(C(=O)Nc1ccc3c(c1)OCCO3)C1c3ccccc3CCN1C2=O (stereo unspecified)	i	2.5	i	i	i	i
Cc1cccc2nc(CSc3nc4ccccc4[nH]3)cn12	i	2.6	i	i	i	i
O=C(Oc1ccccc1C(=O)N1CCOCC1)c1ccc(F)cc1	i	nt	i	i	i	nt
COC(=O)Cc1ccc(NC(=S)NCCSc2ccc(C)cc2)cc1	i	i	i	i	i	i
Cc1cccc(/N=C/c2c(O)n(Cc3ccc4c(c3)OCO4)c(=O)c3ccccc23)n1	i	i	i	i	i	i
O=C(Nc1cc(Cl)cc(Cl)c1)C(c1ccccc1)N1CCCCC1 (stereo unspecified)	i	i	3	i	i	i
N#CCC(=O)Nc1ccc(C(=O)NNC(=S)NC2CCCCC2)cc1	i	nt	i	i	i	nt
